A short description of data set [1]: Toxicity in New Zealand White rabbit assessed as induction of eye lid closure at 0.5% administered topically to the eye. More on the design: species or system Oryctolagus cuniculus. The note with it: in vivo, topical_or_ocular. Summed up:
(§1)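 Single 25 µl drop given to the left eye of albino rabbits, which were held immobile for one minute afterwards. Irritation was followed by eye throughout the experiment and scored as blinking, head shaking or eyelid closure, with the duration of closure noted in seconds.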

In data set [2] the test system is Oryctolagus cuniculus. Kind of data set: Reduction of intraocular pressure in ocular normotensive New Zealand White rabbit administered topically to the eye measured for 0.5 to 8 hrs by tonometry (reference value: 12.00 +/- 6.81%). It is filed as functional. The conditions noted are these: topical.
The next data set has as its target Carbonic anhydrase 1 (Homo sapiens, UniProt P00915). Kind of data set: Inhibition of human carbonic anhydrase 1 incubated for 15 mins by phenol red staining-based stopped flow CO2 hydrase assay.
The target in the next data set is Carbonic anhydrase 12 (Homo sapiens, UniProt O43570). Briefly: Inhibition of human carbonic anhydrase 12 incubated for 15 mins by phenol red staining-based stopped flow CO2 hydrase assay.
Sequence of Carbonic anhydrase 12 (O43570 whole entry): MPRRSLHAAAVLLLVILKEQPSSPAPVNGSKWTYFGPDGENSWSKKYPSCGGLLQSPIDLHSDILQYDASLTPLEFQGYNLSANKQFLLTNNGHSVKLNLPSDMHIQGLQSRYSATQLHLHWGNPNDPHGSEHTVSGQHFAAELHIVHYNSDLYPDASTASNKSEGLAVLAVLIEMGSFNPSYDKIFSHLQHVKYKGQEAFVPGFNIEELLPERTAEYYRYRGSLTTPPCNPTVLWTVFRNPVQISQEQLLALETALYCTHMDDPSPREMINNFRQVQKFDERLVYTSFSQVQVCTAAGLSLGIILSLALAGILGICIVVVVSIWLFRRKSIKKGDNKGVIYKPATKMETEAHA
Data set [3] can be described thus: Toxicity in New Zealand White rabbit assessed as head shaking at 0.5% administered topically to the eye. More on the design: species or system Oryctolagus cuniculus. The conditions noted are these: in vivo, topical_or_ocular. Summed up: as §1
Data set [4] can be described thus: Toxicity in New Zealand White rabbit assessed as head shaking at 1% administered topically to the eye. More on the design: species or system Oryctolagus cuniculus. The note with it: in vivo, topical_or_ocular. The procedure, abridged: as §1
The test system of data set [5] is Oryctolagus cuniculus. Briefly: Reduction of intraocular pressure in ocular normotensive New Zealand White rabbit at 1% administered topically to the eye measured for 0.5 to 8 hrs by tonometry. It counts as functional, organism-based.
In a further data set the target is Carbonic anhydrase 2 (Homo sapiens, UniProt P00918). Kind of data set: Inhibition of human carbonic anhydrase 2 incubated for 15 mins by phenol red staining-based stopped flow CO2 hydrase assay.
In the next data set the target is Carbonic anhydrase 4 (Homo sapiens, UniProt P22748). Briefly: Inhibition of human carbonic anhydrase 4 incubated for 15 mins by phenol red staining-based stopped flow CO2 hydrase assay.
Sequence of Carbonic anhydrase 4 (P22748 whole entry): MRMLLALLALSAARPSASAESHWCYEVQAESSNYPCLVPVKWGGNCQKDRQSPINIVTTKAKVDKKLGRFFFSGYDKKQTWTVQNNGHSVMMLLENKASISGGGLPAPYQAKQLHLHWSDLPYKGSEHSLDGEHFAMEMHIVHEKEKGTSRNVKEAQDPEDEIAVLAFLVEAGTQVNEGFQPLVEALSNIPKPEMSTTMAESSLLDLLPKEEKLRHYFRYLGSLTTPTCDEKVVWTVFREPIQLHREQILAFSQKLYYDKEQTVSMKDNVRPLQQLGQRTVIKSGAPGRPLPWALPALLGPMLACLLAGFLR
Data set [6] is described as follows: Toxicity in New Zealand White rabbit assessed as induction of eye lid closure at 1% administered topically to the eye. The conditions noted are these: in vivo, topical_or_ocular. More on the design: species or system Oryctolagus cuniculus. The procedure, abridged:
as §1

Data set [7] relates to Oryctolagus cuniculus. Kind of data set: Reduction of intraocular pressure in ocular normotensive New Zealand White rabbit at 2% administered topically to the eye measured for 0.5 to 8 hrs by tonometry. It is filed as functional, organism-based.
Data set [8] in a line: Toxicity in New Zealand White rabbit assessed as head shaking at 2% administered topically to the eye. More on the design: species or system Oryctolagus cuniculus. The conditions noted are these: in vivo, topical_or_ocular. The procedure, abridged:
as §1

Data set [9] can be described thus: Toxicity in New Zealand White rabbit assessed as induction of eye lid closure at 2% administered topically to the eye. More on the design: species or system Oryctolagus cuniculus. The conditions noted are these: in vivo, topical_or_ocular. Summed up:
as §1

Data set [10] relates to Oryctolagus cuniculus. Kind of data set: Reduction of intraocular pressure in ocular normotensive New Zealand White rabbit at 0.5 % administered topically to the eye measured for 0.5 to 8 hrs by tonometry. It counts as functional, organism-based.

Calls of active or inactive are those of the source. The rule behind the calls is not given here.

Sequence of Carbonic anhydrase 1 (P00915 whole entry): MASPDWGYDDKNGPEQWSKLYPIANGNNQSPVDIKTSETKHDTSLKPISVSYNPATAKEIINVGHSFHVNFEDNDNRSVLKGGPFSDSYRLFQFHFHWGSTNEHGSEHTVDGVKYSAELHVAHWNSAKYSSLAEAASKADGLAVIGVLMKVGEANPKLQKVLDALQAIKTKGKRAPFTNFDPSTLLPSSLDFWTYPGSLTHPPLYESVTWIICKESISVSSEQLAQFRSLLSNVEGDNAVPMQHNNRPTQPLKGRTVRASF

In the case of `NS(=O)(=O)c1ccc(-c2cnc(C(=O)NC3CCNCC3)o2)cc1`, the Activity result in data set [1] and in [3] was “Non-Toxic” each time. Further, in the data set on Oryctolagus cuniculus [2], the Emax was determined as 19.4%. Further, the inhibition constant (Ki) at Carbonic anhydrase 1 amounted to 50.8 nM; at Carbonic anhydrase 12, 87.3 nM.

As to `NS(=O)(=O)c1ccc(-c2cnc(C(=O)N3CCNCC3)o2)cc1`, the Activity entry in [4] and in data set [6] was “Non-Toxic” in each case. For the same compound, the Emax in the data set with Oryctolagus cuniculus [2] was determined as 35.6%. In the data set with Oryctolagus cuniculus [5], the outcome was Active. The Ki at Carbonic anhydrase 1 was found to be 109 nM; on Carbonic anhydrase 2, 5 nM; on Carbonic anhydrase 12, 68.5 nM; at Carbonic anhydrase 4, 420 nM.

As to `CCN[C@H]1C[C@H](C)S(=O)(=O)c2sc(S(N)(=O)=O)cc21` [DORZOLAMIDE], in the data set on Oryctolagus cuniculus [7], the outcome was Active. In the data set with Oryctolagus cuniculus [2], this compound registered a maximal response (Emax) of 27.8%. For the same compound, the Activity result in data set [8] and in data set [9] was “Non-Toxic” in each case.

Regarding `NCCNC(=O)c1ncc(-c2ccc(S(N)(=O)=O)cc2)o1`, the Activity entry in [4] and in data set [6] was “Non-Toxic” in each case. In the data set with Oryctolagus cuniculus [2], the Emax stood at 29.6%. Moreover, the outcome with Oryctolagus cuniculus [5] was Active. Further, the Ki on Carbonic anhydrase 1 turned out to be 101 nM; on Carbonic anhydrase 12 it was 90.1 nM.

As to `NC1CCN(C(=O)c2ncc(-c3ccc(S(N)(=O)=O)cc3)o2)CC1`, the Activity entry in data set [1] is given as “Toxic”. Further, the Emax with Oryctolagus cuniculus [2] worked out at 22%. Also, the inhibitory constant (Ki) worked out at 61.9 nM at Carbonic anhydrase 1, 0.54 nM on Carbonic anhydrase 2, 91.5 nM at Carbonic anhydrase 12 and 257 nM at Carbonic anhydrase 4. In addition, the outcome with Oryctolagus cuniculus [10] was inactive.

In general, Emax refers to the greatest response seen or fitted, relative to the assay's reference. For orientation: Ki means a measure of affinity in units of concentration, obtained from inhibition or displacement. Read a high Ki as lower affinity.

The values are drawn from ChEMBL document CHEMBL4364335, “Highly hydrophilic 1,3-oxazol-5-yl benzenesulfonamide inhibitors of carbonic anhydrase II for reduction of glaucoma-related intraocular pressure” (Bioorg Med Chem, 2019).
